Measurements taken from ChEMBL document CHEMBL4020823, “Highly Selective, Potent, and Oral mTOR Inhibitor for Treatment of Cancer as Autophagy Inducer” (J Med Chem, 2018).
Activity calls are given as the source filed them. No cut-off for these calls is given here.

Legend:
[1] = system: SiHa; assay: Induction of autophagy in human SiHa cells assessed as increase in LC3-2 level at 1 uM after 48 hrs by Western blot analysis; format: functional, cell-based
In short: (§1)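 Cells treated with test agents at several concentrations for 2 days (48 h). LC3B-II detected by Western blot on lysates, with β-actin as internal control. Membranes blocked in 5% skim milk, primary antibodies at 4 °C overnight, peroxidase-conjugated anti-mouse or anti-rabbit IgG secondary, ECL detection.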

[2] = system: HeLa; assay: Cell cycle arrest in human HeLa cells assessed as accumulation at G0/G1 phase at 1 uM after 24 hrs by propidium iodide-staining based flow cytometric analysis; format: functional
In short: (§2)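 Cells were seeded at 5 × 10^5 cells/mL. At 24 h after plating they were treated with increasing concentrations for 24 h, washed in PBS, and fixed in ice-cold 70% ethanol for at least 24 h. They were stained with propidium iodide plus RNase A for 30 min at 37 °C and analysed by flow cytometry for phase distribution.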

[3] = system: MDA-MB-231; assay: Growth inhibition of human MDA-MB-231 cells after 72 hrs by CCK8 assay; format: functional, cell-based; conditions: MDA-MB-231, 72 h
In short: (§3)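 Cells were seeded at 2000–3000 per well and grown 24 h in serum-containing medium. They were then exposed to serially diluted compound for 72 h at 37 °C, 5% CO2. CCK8 reagent was added for 1–4 h and absorbance read at 450 nm. Inhibition = (AC − AS)/(AC − Ab) × 100%. IC50 is the average of at least three independent determinations.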

[4] = system: HeLa; assay: Induction of autophagy in human HeLa cells assessed as increase in LC3-2 level at 2 uM after 48 hrs by Western blot analysis; format: functional, cell-based
In short: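 Cells were treated for 48 h (2 days) with varying concentrations. Whole-cell lysates were immunoblotted for LC3B-II with β-actin as the internal control. Membranes were blocked in 5% skim milk, incubated with primary antibody overnight at 4 °C, then with peroxidase-conjugated secondary, and developed by ECL.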

[5] = system: NCI-H460; assay: Growth inhibition of human H460 cells after 72 hrs by CCK8 assay; format: functional, cell-based; conditions: NCI-H460, 72 h; in short: as §3
[6] = system: MCF7; assay: Induction of autophagy in human MCF7 cells assessed as increase in LC3-2 level at 0.5 uM after 48 hrs by Western blot analysis; format: functional, cell-based; in short: as §1
[7] = system: T47D; assay: Cell cycle arrest in human T47D cells assessed as decrease in S-phase at 0.5 uM after 24 hrs by propidium iodide-staining based flow cytometric analysis; format: functional; in short: as §2
[8] = system: MDA-MB-231; assay: Induction of autophagy in human MDA-MB-231 cells assessed as increase in LC3-2 level at 0.5 uM after 48 hrs by Western blot analysis; format: functional, cell-based; in short: as §1
[9] = system: OVCAR-5; assay: Growth inhibition of human OVCAR5 cells after 72 hrs by CCK8 assay; format: functional, cell-based; conditions: OVCAR-5, 72 h; in short: as §3
[10] = system: MDA-MB-231; assay: Cell cycle arrest in human MDA-MB-231 cells assessed as accumulation at G0/G1 phase at 0.5 uM after 24 hrs by propidium iodide-staining based flow cytometric analysis; format: functional; in short: as §2
[11] = system: MCF7; assay: Growth inhibition of human MCF7 cells after 72 hrs by CCK8 assay; format: functional, cell-based; conditions: MCF7, 72 h; in short: as §3
[12] = system: SiHa; assay: Cell cycle arrest in human SiHa cells assessed as accumulation at G0/G1 phase at 0.5 uM after 24 hrs by propidium iodide-staining based flow cytometric analysis; format: functional; in short: as §2
[13] = system: T47D; assay: Induction of autophagy in human T47D cells assessed as increase in LC3-2 level at 0.5 uM after 48 hrs by Western blot analysis; format: functional, cell-based; in short: as §1
[14] = system: HeLa; assay: Cell cycle arrest in human HeLa cells assessed as decrease in S-phase at 1 uM after 24 hrs by propidium iodide-staining based flow cytometric analysis; format: functional; in short: as §2
[15] = system: T47D; assay: Growth inhibition of human T47D cells after 72 hrs by CCK8 assay; format: functional, cell-based; in short: as §3
[16] = system: T47D; assay: Antitumor activity against human T47D cells xenografted in BALB/c nude mouse assessed as decrease in tumor growth at 60 mg/kg, po administered via gavage after 3 weeks relative to control; format: functional; conditions: 504 h, read-out: TGI
[17] = system: MCF7; assay: Cell cycle arrest in human MCF7 cells assessed as decrease in S-phase at 0.5 uM after 24 hrs by propidium iodide-staining based flow cytometric analysis; format: functional; in short: as §2
[18] = system: SK-OV-3; assay: Growth inhibition of human SKOV3 cells after 72 hrs by CCK8 assay; format: functional, cell-based; conditions: SK-OV-3, 72 h; in short: as §3
[19] = system: HeLa; assay: Growth inhibition of human HeLa cells after 72 hrs by CCK8 assay; format: functional, cell-based; in short: as §3
[20] = system: MCF7; assay: Cell cycle arrest in human MCF7 cells assessed as accumulation at G0/G1 phase at 0.5 uM after 24 hrs by propidium iodide-staining based flow cytometric analysis; format: functional; in short: as §2
[21] = system: SiHa; assay: Cell cycle arrest in human SiHa cells assessed as decrease in S-phase at 0.5 uM after 24 hrs by propidium iodide-staining based flow cytometric analysis; format: functional; in short: as §2
[22] = system: MDA-MB-231; assay: Cell cycle arrest in human MDA-MB-231 cells assessed as decrease in S-phase at 0.5 uM after 24 hrs by propidium iodide-staining based flow cytometric analysis; format: functional; in short: as §2
[23] = system: T47D; assay: Cell cycle arrest in human T47D cells assessed as accumulation at G0/G1 phase at 0.5 uM after 24 hrs by propidium iodide-staining based flow cytometric analysis; format: functional; in short: as §2
[24] = system: SiHa; assay: Growth inhibition of human SiHa cells after 72 hrs by CCK8 assay; format: functional, cell-based; in short: as §3
[25] = system: T47D; assay: Antitumor activity against human T47D cells xenografted in BALB/c nude mouse assessed as tumor weight at 60 mg/kg, po administered via gavage after 3 weeks (reference value: 1.23 g); format: functional
[26] = system: T47D; assay: Induction of autophagy in human T47D cells assessed as increase in LC3-2 puncta level at 0.5 uM after 48 hrs by immunofluorescence staining based microscopic analysis; format: functional, cell-based
In short: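 Cells seeded on glass coverslips in complete 1640 or DMEM and incubated with inhibitors at different concentrations for 48 h. Fixed in 4% paraformaldehyde, permeabilized with 0.15% Triton X-100, blocked in 4% BSA/PBS for 1 h at room temperature. Anti-LC3B (1:200) overnight, then FITC-conjugated secondary, DAPI nuclear stain. LC3B-II puncta viewed by fluorescence microscopy.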

Compound: CO[C@H]1C[C@@H]2CC[C@@H](C)[C@@](O)(O2)C(=O)C(=O)N2CCCC[C@H]2C(=O)O[C@H]([C@H](C)C[C@@H]2CC[C@@H](O)[C@H](OC)C2)CC(=O)[C@H](C)/C=C(\C)[C@@H](O)[C@@H](OC)C(=O)[C@H](C)C[C@H](C)/C=C/C=C/C=C/1C [SIROLIMUS]
- Activity [1]: Active
- Activity [2]: Active
- IC50 [3]: > 10 µM
- Activity [4]: Active
- IC50 [5]: > 10 µM
- Activity [6]: Active
- Activity [7]: Active
- Activity [8]: Active
- IC50 [9]: > 10 µM
- Activity [10]: Active
- IC50 [11]: 4.98 µM
- Activity [12]: Active
- Activity [13]: Active
- Activity [14]: Active
- IC50 [15]: 1.58 µM
- inhibition in vivo at 60 mg/kg [16]: 72.4%
- Activity [17]: Active
- IC50 [18]: > 10 µM
- IC50 [19]: > 10 µM
- Activity [20]: Active
- Activity [21]: Active
- Activity [22]: Active
- Activity [23]: Active
- IC50 [24]: 1.76 µM
- Activity [25]: 0.36 g
- Activity [26]: Dose-dependent effect
